What was measured:
[1] = test system: KIF15 on spindle microtubules in RPE-1 cells; test: KIF15 on metaphase spindles; format: cell-based, human; settings: Fift-IN 25 µM, Munesib-1 50 µM
Outline: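 RPE-1 cells on glass coverslips were treated overnight with test compound (25 or 50 µM) or DMSO in normal medium. Cells were fixed in 100% methanol at –20°C for 10 min. Staining used rabbit anti-KIF15 (1:2000, 1 h), FITC anti-α-tubulin (1:500, 30 min) and Hoechst 33342. Max-intensity z-projections were imaged.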

KIF15-N420 = target: T1, KIF15-N420 (Homo sapiens, UniProt Q9NS87); test: ATP-dependent steady-state ATPase assay; format: biochemical; settings: 30 μM compound, 3 μM microtubules, fit ± 95% confidence interval
T1 sequence (Q9NS87 1-420 limits assumed): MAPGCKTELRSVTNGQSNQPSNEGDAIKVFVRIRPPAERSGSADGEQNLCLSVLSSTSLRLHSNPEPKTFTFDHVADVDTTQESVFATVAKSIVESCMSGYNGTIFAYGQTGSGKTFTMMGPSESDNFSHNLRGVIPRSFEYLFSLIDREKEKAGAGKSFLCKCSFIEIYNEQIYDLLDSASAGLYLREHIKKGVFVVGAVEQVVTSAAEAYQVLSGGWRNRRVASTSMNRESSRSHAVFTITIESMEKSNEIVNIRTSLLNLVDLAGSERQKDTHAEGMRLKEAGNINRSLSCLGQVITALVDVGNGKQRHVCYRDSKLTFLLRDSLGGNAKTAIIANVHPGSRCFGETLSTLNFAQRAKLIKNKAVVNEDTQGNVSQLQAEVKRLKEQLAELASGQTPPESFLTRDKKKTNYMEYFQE
Outline: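 KIF15-N420 ATPase measured by NADH-coupled assay, with absorbance at 340 nm followed over time at 25°C. Rates were divided by active motor concentration. ATP was varied, with microtubules held at 3 μM. Test compound was 30 μM, or an equal volume of DMSO. Michaelis-Menten fits were weighted by 1/SEM, with n = 5–7 per concentration. kcat and Km are reported as fit ± 95% confidence interval.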

KIF15-N700 [2] = target: T2, KIF15-N700 (Homo sapiens, UniProt Q9NS87); test: Microtubule gliding assay; format: biochemical
T2 sequence (Q9NS87 1-700 limits assumed): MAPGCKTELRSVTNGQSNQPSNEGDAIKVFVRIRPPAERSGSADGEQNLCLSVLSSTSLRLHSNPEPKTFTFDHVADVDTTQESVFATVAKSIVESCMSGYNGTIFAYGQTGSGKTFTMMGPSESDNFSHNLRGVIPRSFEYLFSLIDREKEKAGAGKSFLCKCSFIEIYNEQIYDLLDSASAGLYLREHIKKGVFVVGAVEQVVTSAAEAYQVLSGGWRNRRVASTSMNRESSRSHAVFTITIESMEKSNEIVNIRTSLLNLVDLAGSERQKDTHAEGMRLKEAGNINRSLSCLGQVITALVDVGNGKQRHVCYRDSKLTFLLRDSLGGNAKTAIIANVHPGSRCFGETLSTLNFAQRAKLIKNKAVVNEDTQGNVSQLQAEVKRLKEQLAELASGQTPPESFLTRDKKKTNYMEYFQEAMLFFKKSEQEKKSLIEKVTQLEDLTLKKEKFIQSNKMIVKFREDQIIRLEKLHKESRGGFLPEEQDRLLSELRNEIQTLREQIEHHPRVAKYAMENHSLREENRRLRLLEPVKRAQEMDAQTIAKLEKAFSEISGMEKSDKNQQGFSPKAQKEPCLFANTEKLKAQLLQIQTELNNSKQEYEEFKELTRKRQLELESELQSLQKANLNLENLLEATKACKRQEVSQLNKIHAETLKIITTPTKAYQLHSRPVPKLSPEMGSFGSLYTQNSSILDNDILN
Outline: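 His6-KIF15-N700 was expressed in High Five insect cells, then purified by Ni-NTA and Superdex 200 gel filtration. Microtubule gliding was imaged every 5 s for 1 min at 100×. Velocity was taken as distance travelled in 1 min, from ≥15 microtubules at each of three slide locations (n ≥ 50 per slide). Concentration-response curves used eight concentrations from 10 nM up to 30 or 100 µM, in triplicate. Single-point derivative tests used 25 µM.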

KIF15-N700 [3] = target: T2, KIF15-N700; test: Microtubule binding to coverslip via KIF15 in gliding assay; settings: 1 min postdrug addition; 24 µM Munesib-1 or 100 µM Fift-IN
Outline: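 During KIF15-N700 gliding assays, microtubules bound to the coverslip were counted immediately before adding drug and after 1 min of incubation. Test compound was 24 µM or 100 µM; DMSO served as control. Results are expressed as the percentage of microtubules remaining bound.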

[4] = 24 µM Munesib-1 or 100 µM Fift-IN

- kcat, ATP-dependent ATPase (KIF15-N420): 2.6 ± 0.4 s^–1
- gliding velocity after removal of compound (wash-out) (KIF15-N700 [2]; 24 μM Munesib-1): nearly restored to baseline
- microtubule gliding on addition of compound (wash-in) (KIF15-N700 [2]; 24 μM Munesib-1): fully abrogated
- inhibition of microtubule gliding, KIF15 (KIF15-N700 [2]; [4]): robustly inhibited
- reversibility of inhibition (washout experiment) (KIF15-N700 [2]; [4]): reversible inhibitor
- % inhibition of KIF15 microtubule gliding activity (KIF15-N700 [2]; 25 µM, singlicate): completely eliminates
- IC50 (KIF15-N700 [2]; IC50, microtubule gliding assay, KIF15-N700): 400 nM
- fold stronger inhibitory action against KIF15 than Fift-IN (KIF15-N700 [2]; in vitro ATPase and microtubule gliding assays): roughly 10 fold
- microtubules remaining bound to the coverslip via KIF15 (KIF15-N700 [3]): little effect on binding
Structure (SMILES): COC(=O)c1ccc2c(c1)N(C)S(=O)(=O)c1cnc(SC)nc1-2 [Munesib-1, Methyl 6-methyl-2-(methylthio)-6H-benzo[c]pyrimido[4,5-e][1,2]thiazine-8-carboxylate 5,5-dioxide]
- amount of KIF15 on metaphase spindle [1]: little effect

— article PMC9727797 (Molecular Biology of the Cell, 2022)
